Data published in article PMC4383680 (Nature, 2015).
Entries after “also recorded” stand apart in the source; their conditions may differ. No end group written: not given here.

Columns and labels:
[1] = target: MC4R + Kir7.1 (M125R) in HEK293 cells (Homo sapiens, UniProt P32245); type: cell-based
PVN MC4R neurons [2] = experiment: Voltage clamp; type: cell-based, mouse
MC4R - Gαi = experiment: Coupling of MC4R to Gαi; type: cell-based; conditions: Extended Data Fig. 6a–c
PVN MC4R neurons [3] = experiment: Firing frequency of PVN MC4R neurons; type: cell-based, mouse
Method in brief: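 Slices from MC4R-GFP mice, 200 μm, cut at 44–49°, held in oxygenated ACSF at 31 °C. AgRP applied to the bath. Cells held around −50 mV so they fire spontaneously. Firing frequency counted for 3 min before peptide and for 3 min at 7–11 min after, then compared.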

MC4R [4] = target: T1, MC4R (Homo sapiens, UniProt P32245); experiment: β-arrestin recruitment; type: cell-based; conditions: increasing concentrations, PathHunter, 90 min, 37 °C
PVN MC4R neurons [5] = experiment: Current clamp membrane potential of PVN MC4R neurons, hypothalamic slices; type: cell-based, mouse; conditions: for amplitude of α-MSH depolarization at higher concentration of salt: BaCl2 >1 mM, CsCl >2.5 mM; for effect of BaCl2 or CsCl on α-MSH induced depolarization: external, various concentrations
Method in brief: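 MC4R-GFP mouse hypothalamic slices, 200 μm, cut at 44–49° to horizontal in near-freezing oxygenated aCSF and kept in oxygenated ACSF at 31 °C. α-MSH (250 nM) bath-applied. Continuous current clamp with membrane potential held at −55 to −60 mV to prevent spontaneous firing. Potential averaged over 3 min before peptide versus a 3 min window 7–11 min after. Zero-ATP internal at pH 7.2, 298 mosmol/kg.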

[6] = system: inward rectifying K+ (Kir) channels; conditions: at concentrations that block other Kir channels; ref [12]; cited from earlier work
[7] = system: D1 dopamine receptor in PVN neurons; experiment: D1 receptor mediated depolarization of PVN neurons; type: cell-based, mouse; conditions: 5 μM SKF83822
Method in brief: (§1)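 Mouse hypothalamic slices, 200 μm, cut at 44–49° from horizontal in oxygenated near-freezing aCSF and transferred to oxygenated ACSF at 31 °C. PVN neurons recorded in whole cell mode. Cells accepted only with holding current ≤30 pA at −70 mV, large rebound spikes, ability to fire, and no blebbing or visible nucleus.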

[8] = system: μ-opioid receptor in PVN MC4R neurons; experiment: μ-opioid; type: cell-based, mouse; conditions: DAMGO 10 μM; for effect on DAMGO response: GTPγS 1.5 mM or gallein 25 μM
Method in brief: as §1

[9] = target: 3HA-MC4R (melanocortin-4 receptor) (human) (UniProt P32245)
MC4R [10] = target: T1, MC4R; experiment: Intracellular cAMP / MC4R coupling to Gαs; type: cell-based; conditions: Fig. 4a

T1 sequence (P32245 whole entry): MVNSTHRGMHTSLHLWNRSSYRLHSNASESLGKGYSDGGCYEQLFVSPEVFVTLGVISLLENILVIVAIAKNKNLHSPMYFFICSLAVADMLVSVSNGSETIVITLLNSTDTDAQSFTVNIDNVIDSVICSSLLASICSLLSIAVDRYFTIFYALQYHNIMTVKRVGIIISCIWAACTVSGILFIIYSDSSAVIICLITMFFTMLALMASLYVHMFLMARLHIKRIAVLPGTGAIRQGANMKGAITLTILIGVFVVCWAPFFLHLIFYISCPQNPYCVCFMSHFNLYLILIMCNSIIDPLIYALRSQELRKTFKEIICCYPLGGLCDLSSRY
Sequence of 3HA-MC4R (melanocortin-4 receptor) (human) (P32245 whole entry): as above
Sequence of MC4R + Kir7.1 (M125R) in HEK293 cells (P32245 whole entry, stated change not applied): as the sequence (P32245 whole entry) above

CSCC[C@@H]1NC(=O)[C@H](C)NC(=O)[C@H]([C@@H](C)O)NC(=O)CNC(=O)[C@H](CC(C)C)NC(=O)[C@H](CCCCN)NC(=O)[C@H](CCCNC(=N)N)NC(=O)[C@@H]2CSSC[C@@H]3NC(=O)[C@@H]4CCCN4C(=O)[C@H](C(C)C)NC(=O)[C@H](CCC(N)=O)NC(=O)[C@H](CCC(N)=O)NC(=O)CNC(=O)[C@H](CC(C)C)NC(=O)[C@@H]4CSSC[C@H](NC(=O)[C@H]([C@@H](C)O)NC(=O)[C@H](C)NC(=O)[C@H](CSSC[C@@H](C(=O)N[C@@H](CO)C(=O)N[C@@H](CCCNC(=N)N)C(=O)N[C@H](C(=O)O)[C@@H](C)O)NC(=O)[C@@H]5CCCN5C(=O)[C@H](CC(N)=O)NC1=O)NC(=O)[C@@H]1CCCN1C(=O)[C@H](CC(=O)O)NC(=O)[C@H](CSSC[C@H](NC(=O)[C@H](CCCNC(=N)N)NC(=O)[C@H](CCCNC(=N)N)NC(=O)[C@H](CO)NC(=O)[C@@H](N)CO)C(=O)N[C@@H](C(C)C)C(=O)N[C@@H](CCCNC(=N)N)C(=O)N[C@@H](CC(C)C)C(=O)N[C@@H](Cc1c[nH]cn1)C(=O)N[C@@H](CCC(=O)O)C(=O)N[C@@H](CO)C(=O)N4)NC3=O)C(=O)N[C@@H](Cc1ccc(O)cc1)C(=O)N[C@H]1CSSC[C@H](NC(=O)[C@H](Cc3ccccc3)NC(=O)[C@H](C)NC(=O)[C@H](CC(N)=O)NC(=O)[C@H](Cc3ccccc3)NC(=O)[C@H](Cc3ccccc3)NC(=O)[C@H](CCCNC(=N)N)NC1=O)C(=O)N[C@@H](Cc1ccc(O)cc1)C(=O)N2 [AgRP, Agouti-related protein]
duration of increase of Tl+ flux ([1]; low dose AgRP 1 nM, data not shown): up to 24 h | effect on K+ current of PVN MC4R neurons (PVN MC4R neurons [2]): generates hyperpolarizing current by opening of inward rectifying K^+ channels; also recorded: increases the density of an inward rectifying K^+ current | reversal potential of AgRP-activated current (PVN MC4R neurons [2]; AgRP 50 nM, 20 mM external K+): −46.7 +/− 3.0 mV | increase of membrane conductance (PVN MC4R neurons [2]; AgRP 50 nM, 20 mM external K+, n=6): 75% | coupling to Gαi (MC4R - Gαi): did not appear to couple the MC4R to the cAMP inhibitory G protein, Gαi | effect on firing activity (PVN MC4R neurons [3]; AgRP, cells held around −50 mV): inhibiting their firing activity | β-arrestin recruitment (MC4R [4]): did not appear to; also recorded: without any effect | membrane potential response (PVN MC4R neurons [5]; 100 nM AgRP, bath application, current clamp, **p<0.01): hyperpolarized PVN MC4R neurons; also recorded: hyperpolarizing response

[Ba+2].[Cl-].[Cl-] [BaCl2]
sensitivity of Kir7.1 to external salt [6]: resistant | amplitude of α-MSH depolarization at higher concentration of salt (PVN MC4R neurons [5]): increased amplitude | effect of BaCl2 or CsCl on α-MSH induced depolarization (PVN MC4R neurons [5]; current clamp): not blocked in higher concentrations; also recorded: persisted

[Cl-].[Cs+] [CsCl]
sensitivity of Kir7.1 to external salt [6]: resistant | amplitude of α-MSH depolarization at higher concentration of salt (PVN MC4R neurons [5]): increased amplitude | effect of BaCl2 or CsCl on α-MSH induced depolarization (PVN MC4R neurons [5]; current clamp): not blocked in higher concentrations; also recorded: persisted

Nc1nc2c(ncn2[C@@H]2O[C@H](COP(=O)(O)OP(O)(O)=S)[C@@H](O)[C@H]2O)c(=O)[nH]1 [GDPβS]
effect on D1 (SKF83822) mediated depolarization ([7]; 5 mM GDPβS intrapipette): blocks the depolarization and firing activity induced by SKF83822; also recorded: blocked D1 mediated depolarization | effect on α-MSH induced depolarization (PVN MC4R neurons [5]; 5 mM GDPβS, intrapipette): fails to block the α-MSH – induced depolarization; also recorded: failed to block α-MSH induced depolarization of PVN MC4R neurons

Nc1nc2c(ncn2[C@@H]2O[C@H](COP(=O)(O)OP(=O)(O)OP(O)(O)=S)[C@@H](O)[C@H]2O)c(=O)[nH]1 [GTPγS]
effect on DAMGO response [8]: does block the hyperpolarization induced by μ-opioid agonist | effect on α-MSH induced firing or depolarization (PVN MC4R neurons [5]; GTPγS 1.5 mM, whole cell): ineffective in blocking neuronal firing or depolarization; also recorded: fails to block the depolarization induced by α-MSH

CCCCCCCC(=O)OC[C@H](COP(=O)(O)O[C@@H]1[C@H](O)[C@H](O)[C@@H](OP(=O)(O)O)[C@H](OP(=O)(O)O)[C@H]1O)OC(=O)CCCCCCC [PI(4,5)P2 diC8]
effect on α-MSH induced depolarization (PVN MC4R neurons [5]; 100 μM PI(4,5)P2 diC8 in zero ATP internal solution): significantly increased the amplitude of the α-MSH induced depolarization; also recorded: potentiated the α-MSH-induced response

C=CCN1CCc2c(cc(O)c(O)c2Cl)C(c2cccc(C)c2)C1 (stereo not shown) [SKF83822]
depolarization of PVN neurons by D1 agonist [7]: causes depolarization of PVN neurons; also recorded: depolarized PVN neurons

Nc1ncnc2c1ncn2C1CCCO1 (stereo not shown) [SQ22536]
effect on α-MSH induced depolarization (PVN MC4R neurons [5]; SQ22536 25 μM, adenylyl cyclase inhibition): fails to block depolarizing effects of α-MSH; also recorded: failed to block α-MSH induced depolarization

N#CC(=C(/N)Sc1ccccc1N)/C(C#N)=C(/N)Sc1ccccc1N [U0126]
effect on α-MSH induced increase in firing frequency (PVN MC4R neurons [3]; U0126 1 μM, whole cell): ineffective in blocking neuronal firing or depolarization; also recorded: fails to block α-MSH -induced increase in firing frequency

Cc1ccc(OCC(O)Cn2c(=N)n(Cc3ccccc3)c3ccccc32)cc1 (stereo not shown) [VU573]
inhibition of depolarizing effect of α-MSH (PVN MC4R neurons [5]; 15 μM VU573, 250 nM α-MSH): ~ 80%

O=[N+]([O-])c1ccc(CN2CCOCCOCCN(Cc3ccc([N+](=O)[O-])cc3)CCOCC2)cc1 [VU590]
effect of Kir blocker on α-MSH induced depolarization (PVN MC4R neurons [5]; 250 nM α-MSH, blocker concentration not given): blocked

O=C1OC2(c3ccccc31)c1ccc(O)c(O)c1Oc1c2ccc(O)c1O [gallein]
effect on DAMGO response [8]: blocks the effects of DAMGO | effect on α-MSH induced firing or depolarization (PVN MC4R neurons [5]; gallein 25 μM, Gβγ blocker): ineffective in blocking neuronal firing or depolarization; also recorded: fails to inhibit α-MSH induced depolarization

DAMGO
effect of DAMGO on membrane potential [8]: hyperpolarization

miniAgRP (AgRP 87-120) (from UniProt O00253 87-120) (peptide)
stimulation of Kir7.1 activity, potency [9]: 1.7e-07

miniAgRP: AgRP analogue, AgRP87-120 (87-122); synthesized, purified and folded by authors (CVRLHESCLGQQVPCCDPCATCYCRFFNAFCYCR; ends and bridges not checked; also: folded, disulfide pairing not given here; UniProt O00253 87-120, looked up, fragment)
coupling of MC4R to Kir7.1 ([1]; Fig. 4b): lost its ability to couple MC4R to Kir7.1 | potency in inhibition of MC4R coupling to Gαs (MC4R [10]): retains normal affinity for MC4R, and potency in inhibition of MC4R coupling to Gαs

SSRRCVRLHESCLGQQVPCCDPCATCYCRFFNAFCYCRKLGTAMNPCSRT (domain or fragment, ends and bridges not checked; cysteine pairing not given here) [wtAgRP (83-132)]
stimulation of Kir7.1 activity, potency [9]: 3.6e-09
